Experimental data as given in ChEMBL document CHEMBL4334447, “Discovery of 4-Aminoquinoline-3-carboxamide Derivatives as Potent Reversible Bruton's Tyrosine Kinase Inhibitors for the Treatment of Rheumatoid Arthritis” (J Med Chem, 2019).

Assay: Kinetic aqueous solubility of the compound in pH 7.4 phosphate buffered saline incubated for 24 hrs under shaking condition by HPLC analysis
Format: physicochemical
Conditions: read-out: Kinetic_solubility
Outline: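 Dry powder shaken 24 h at 25 °C in 0.1 M phosphate buffer, pH 7.4, then filtered through a 0.45 µm membrane. Concentration determined by HPLC against a standard of the compound in DMSO. Mean of three separate assays in triplicate.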

Q: With `Cc1cc2cn[nH]c2cc1-c1cccc2c(N)c(C(N)=O)nnc12` as the compound, how does the solubility kinetic at 24 h read?
A: < 0.05 µg/mL
